ROMK mod – modulates human ROMK potassium channel activity | P48048 | Tet-inducible ROMK, thallium flux fluorescence; actives lie on both sides | B-score at 10 µM | actives 2% (n = 130,000);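 active means signal ratio slope over the read window, or its plate-corrected B-score, at least 3 SD from the plate mean, either direction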;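 further: B-score of the F/F0 ratio slope over 7 to 12 s after thallium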
PKD1 inh – blocks activity of human protein kinase D1 | Q15139 | inhibition, % (no concentration beside the values) | actives 0.056% (n = 200,000) | PKD1 kinase fluorescence polarization assay; in the data active means inhibition above about 50%
Calpain2 inh – inhibitors of pig calpain II; actives 0.37% (n = 220,000); purified calpain II, fluorogenic peptide substrate, 30 min; AID 1236; inhibition, % at 16 µM;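 active means inhibition above about 50%, limit read from the data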
Arbovirus anti – arbovirus infection inhibition. actives 0.37% (n = 200,000). inhibition, % at 10 µM. AID 1251. arbovirus infection cell-based antiviral screen; in the data active means inhibition above about 30%
KCC2 mod – modulates chloride dependent transport by human KCC2; KCC2 cells, thallium flux FluoZin-2 fluorescence; actives 2.2% (n = 190,000); B-score of Tl+ flux slope (higher = more flux/activation; lower = inhibition) at 10 µM;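 active means thallium flux slope and its plate-corrected score both differing from the plate sample mean at a set confidence after two filtering rounds, in either direction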;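 further: slope of fluorescence scaled to starting intensity during 10 to 20 s after thallium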
Mdm2 ligase inh – blocks human Mdm2 ubiquitin ligase activity; Q00987; cell-based MDM2 ubiquitination luciferase reporter, 2 h; 0 = plate control, 100 = twice control, blank-subtracted; signal enhancement, % at 5 µM; actives 0.11% (n = 210,000);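 active means signal enhancement of 30% or more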;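 further: luminescence tracks abundance of the self-degrading MDM2-luciferase fusion protein; higher signal means inhibition of MDM2 E3 ligase activity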
Target sequence (Q00987 whole entry, looked up, the tested form may be a part): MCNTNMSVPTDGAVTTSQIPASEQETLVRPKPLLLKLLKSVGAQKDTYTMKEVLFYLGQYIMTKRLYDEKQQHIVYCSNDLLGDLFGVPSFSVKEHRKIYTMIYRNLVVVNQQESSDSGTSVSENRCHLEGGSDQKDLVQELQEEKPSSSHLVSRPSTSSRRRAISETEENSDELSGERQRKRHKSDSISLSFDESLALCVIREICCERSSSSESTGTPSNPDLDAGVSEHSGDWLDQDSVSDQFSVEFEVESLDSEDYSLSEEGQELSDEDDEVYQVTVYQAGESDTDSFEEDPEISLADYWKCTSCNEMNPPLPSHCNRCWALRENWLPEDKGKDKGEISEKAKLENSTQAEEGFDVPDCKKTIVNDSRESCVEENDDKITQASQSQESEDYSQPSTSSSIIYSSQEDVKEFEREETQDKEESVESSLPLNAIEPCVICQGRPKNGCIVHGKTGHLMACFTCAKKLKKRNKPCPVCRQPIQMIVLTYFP
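test system = mammalian cells stably expressing self-ubiquitinating, self-degrading MDM2 E3–luciferase fusion | quantity = 2000 cells/well | incubation = cell settling 4 h, compound treatment 2 h, both 37 °C | signal = luminescence with SteadyLite reagent, 15 min at room temperature | evaluation = % enhancement relative to plate controls after blank subtraction | benchmarks = plate controls and plate blanks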
Active calls of the source: *; i = inactive; nt = no result given. This is a sample that favours compounds with a hit; in the whole collection about 3.7% have one here.

SMILES | ROMK mod | PKD1 inh | Calpain2 inh | Arbovirus anti | KCC2 mod | Mdm2 ligase inh
CCOC(=O)c1nn(-c2ccc(F)cc2)c2nc(CC(C)C)c(C#N)c(=O)n12 | 0.69 | -5 | -288 | 2 | -1.5 | 35*
COc1ccc(-c2csc(NC(=O)c3ccco3)n2)cc1 | -0.97 | -4 | 27 | 65* | -0.47 | -5
O=C(CCCCn1c(=O)c2ccccc2n(CC(=O)NC2CCCC2)c1=O)NCc1ccco1 | nt | -3 | 68* | 12 | nt | 3
CCSc1ncnc2sc(C)c(C)c12 | -1.8 | 3 | 12 | 5 | -0.76 | -11
O=[N+]([O-])c1cccc(/C=C/c2ccccn2)c1 | nt | nt | 8 | nt | -0.43 | -6
COc1ccccc1C1CCN(C(=O)c2cccc([N+](=O)[O-])c2)CC1 | nt | nt | 3 | nt | -1.5 | -12
CCc1cc2c(=O)n(CCC(C)C)c(=S)[nH]c2s1 | 9.7* | -1 | 5 | 1 | 73* | -11
Cc1nc(-c2nc(CC(=O)NNC(=O)c3ccc(Cl)cc3)cs2)cs1 | -0.014 | nt | 11 | nt | 0.66 | -17
Cc1ccc(S(=O)(=O)N(C)c2ccc(C)c([N+](=O)[O-])c2)cc1 | -0.55 | -3 | 50* | 10 | -0.11 | 1
Oc1c(Br)cc2oc3c(c2c1CNCc1ccccc1)CCCC3 | 2.9* | -3 | -44 | 8 | 1.3 | -2
NC1=NC[C@@H](Cc2ccc(O)cc2)N1CCc1cccc(F)c1 | nt | nt | -20 | nt | 0.77 | -8
CSc1cc(-c2ccc(Cl)cc2)c(C(=O)N2CCCC2)s1 | nt | 0 | 12 | 3 | nt | -7
NC(=O)c1ccc(-n2nnnc2Oc2ccccc2C(=O)N2CCOCC2)cc1 | nt | 3 | 51* | 3 | 0.75 | -10
CCn1cnc2cc(NCc3ccc(OC)cc3)ccc21 | nt | -4 | -30 | 6 | nt | nt
COc1ccccc1C(=O)Nc1nnc(-c2ccc(F)cc2)o1 | nt | 8 | 1 | 0 | 0.22 | -7
CC(C)(C)C1CCc2onc(C(=O)NCc3ccc(F)cc3)c2C1 (stereo unspecified) | nt | 4 | 52* | -2 | -0.66 | -2
O=C(NC(CC(=O)N1CCN(c2ccc([N+](=O)[O-])cc2)CC1)c1ccccc1)c1ccccc1Cl (stereo unspecified) | -0.45 | -9 | -33 | -14 | -0.54 | -1
CCOC(=O)Cc1csc(NC(=S)NC(=O)c2ccccc2)n1 | -0.28 | 4 | 14 | -6 | 52* | nt
Cc1ccc(N2CC(C(=O)OCc3ccccc3)CC2=O)cc1 (stereo unspecified) | -0.96 | 4 | -22 | 1 | -4.3* | 7
O=C(Cn1cc(F)c(=O)[nH]c1=O)NCCO | -0.0063 | -2 | -21 | 1 | -0.46 | -5
CC(C)CC(NC(N)=O)C(=O)NCc1ccccc1Cl (stereo unspecified) | 0.98 | -2 | -19 | -2 | 0.042 | -10
Cc1ccsc1/C=N/NC(=O)C1C(=O)NCC1c1ccccc1 (stereo unspecified) | nt | nt | -13 | nt | 0.63 | -9
Nc1cc(C(F)(F)F)cc2c1SCC(=O)N2 | 0.0027 | -9 | -10 | 0 | 0.053 | -11
CCOc1ccc(-n2nc3c(-n4ncc(C#N)c4N)nnc(C)c3c2C)cc1 | nt | -2 | nt | nt | -0.61 | nt
C#CC(C)(C)NC(=O)c1ccc(-c2ccccc2F)cc1 | 0.34 | nt | 10 | nt | 1.3 | -23
SMILES | ROMK mod | PKD1 inh | Calpain2 inh | Arbovirus anti | KCC2 mod | Mdm2 ligase inh
CSc1cccc(NC(=S)N(CCCN2CCC(C)CC2)Cc2cccs2)c1 | -2.8 | -3 | -4 | -9 | -0.76 | -12
Cc1ccc(N2CC(C(=O)Oc3cccc(N4C(=O)CCC4=O)c3)CC2=O)cc1 (stereo unspecified) | nt | -6 | -8 | 4 | 7.1* | -4
Cc1nc(-c2ccccc2)sc1C(=O)CSc1ccc(Cl)cc1 | nt | -10 | 64* | -20 | nt | 11
CCN1CCN(C(c2ccccc2F)c2nnnn2Cc2ccc3c(c2)OCO3)CC1 (stereo unspecified) | -2.2* | 9 | 3 | 1 | nt | -5
COc1ccc(F)cc1C(=O)C1CCCN(C(=O)CSc2ccccn2)C1 (stereo unspecified) | 0.024 | -8 | -27 | 35* | -2.1 | -3
Cc1cc(C(=O)NNC(=S)Nc2ccccc2)nn1C | -0.65 | -8 | -27 | -6 | -0.46 | -6
COCc1cc(=O)[nH]c(Nc2nc3ccc(C)cc3o2)n1 | -0.98 | -4 | -5 | -18 | -1 | 36*
O=C(CCC(=O)N1CCN(S(=O)(=O)c2ccc(Cl)cc2)CC1)Nc1cccc(Br)c1 | -0.77 | -4 | 83* | -5 | 0.0089 | -4
CCOC(=O)c1cnc(-n2nc(C)cc2C)nc1NNc1cc(-c2ccccc2)nc(C)n1 | 0.17 | -1 | -29 | -35 | 0.7 | 8
NC(=O)c1ccc(-n2nnnc2SCC(=O)Nc2ccccc2-c2ccccc2)cc1 | nt | 3 | 65* | -3 | nt | 6
COc1ccc(-n2c(SCC(=O)/C(C#N)=C(\C)N)nc3ccccc3c2=O)cc1OC | nt | nt | -17 | nt | -0.23 | -8
COc1ccccc1NC(=O)C12CC3CC(C1)CC(c1ccc(C)cc1)(C3)C2 | -0.097 | 6 | 47 | 32* | 1.5 | -3
CN1CC=C2C(C#N)=C(N)C(C#N)(C#N)[C@H](c3ccoc3)[C@H]2C1 | -2.8* | 5 | -4 | 3 | 0.39 | -12
O=C1C(Cl)=C(Nc2ccc(O)cc2)C(=O)c2ccccc21 | nt | nt | 14 | nt | -0.56 | 1
Cc1ccc(NC(=O)c2ccc(=O)[nH]c2)cc1S(=O)(=O)N1CCCCC1 | nt | nt | 3 | nt | 1.4 | nt
CCc1ccc2ncc(S(=O)(=O)c3ccc(C)c(C)c3)c(N3CCCC3)c2c1 | nt | 11 | 30 | -22 | 0.78 | -14
Cc1ccc(N/C=C(\[N+](=O)[O-])S(=O)(=O)c2ccccc2)cc1 | 0.3 | -8 | -8 | 7 | nt | -6
O=C(O)CCCn1cc(NC(=O)COc2ccc([N+](=O)[O-])cc2)cn1 | 1.3 | -6 | 17 | 0 | 0.72 | -17
C=CCN(CC=C)S(=O)(=O)c1ccc(NC(=S)NC(=O)c2ccco2)cc1 | nt | -3 | -23 | -4 | 8.1* | -10
Cn1c(=O)c(C(=S)NC(=O)C2CC2)c(N)n(Cc2ccccc2)c1=O | 1.2 | 0 | -20 | 2 | 10* | -10
COc1ccc2cc(-c3cc(C(=O)O)c4ccccc4n3)ccc2c1 | nt | -2 | -145 | 34* | nt | -95
CCn1c(=S)[nH]c2c(c1=O)C(C)(C)Cc1ccccc1-2 | 4* | 1 | 0 | 9 | 151* | 1
Cc1ccc(C(C(=O)NC2CCCC2)N(C(=O)Cc2cccs2)c2ccc3c(c2)OCCO3)cc1 (stereo unspecified) | nt | 7 | -50 | -15 | nt | 5
O=C(N/N=C/c1nn(-c2ccccc2)cc1-c1ccc(Cl)cc1)c1ccncc1 | 0.4 | 6 | -52 | -27 | -0.6 | 5
CC1CCN(C(=S)Nc2ccc(F)cc2)CC1 | nt | -11 | -1 | 5 | -0.21 | 4
CS(=O)(=O)c1nsc2nc(=O)c(/C=C3\C=Nc4ccccc43)c(N)n12 | -0.029 | 2 | -32 | 46* | -1.2 | -7
O=C(NCC1CCCO1)c1cc(-c2ccco2)nc2ccccc12 (stereo unspecified) | -0.77 | -3 | -478 | -5 | 0.38 | -20
O=C(/C=C/c1cccs1)N1CCOCC1 | 1.1 | -8 | 56* | 3 | -0.028 | 3

From PubChem
